Reference: ChEMBL document CHEMBL3758120, “Synthesis and Mechanism Studies of 1,3-Benzoazolyl Substituted Pyrrolo[2,3-b]pyrazine Derivatives as Nonintercalative Topoisomerase II Catalytic Inhibitors” (J Med Chem, 2016)
Calls of active or inactive are those of the source. No cut-off for these calls is given here.

Experiments:
[1] = molecular target: DNA topoisomerase 2-alpha (Homo sapiens, UniProt P11388); experiment: Inhibition of purified human topoisomerase 2-mediated relaxation of supercoiled pBR322 DNA at 50 uM incubated for 30 mins by agarose gel electrophoresis
Chain of DNA topoisomerase 2-alpha (P11388 whole entry): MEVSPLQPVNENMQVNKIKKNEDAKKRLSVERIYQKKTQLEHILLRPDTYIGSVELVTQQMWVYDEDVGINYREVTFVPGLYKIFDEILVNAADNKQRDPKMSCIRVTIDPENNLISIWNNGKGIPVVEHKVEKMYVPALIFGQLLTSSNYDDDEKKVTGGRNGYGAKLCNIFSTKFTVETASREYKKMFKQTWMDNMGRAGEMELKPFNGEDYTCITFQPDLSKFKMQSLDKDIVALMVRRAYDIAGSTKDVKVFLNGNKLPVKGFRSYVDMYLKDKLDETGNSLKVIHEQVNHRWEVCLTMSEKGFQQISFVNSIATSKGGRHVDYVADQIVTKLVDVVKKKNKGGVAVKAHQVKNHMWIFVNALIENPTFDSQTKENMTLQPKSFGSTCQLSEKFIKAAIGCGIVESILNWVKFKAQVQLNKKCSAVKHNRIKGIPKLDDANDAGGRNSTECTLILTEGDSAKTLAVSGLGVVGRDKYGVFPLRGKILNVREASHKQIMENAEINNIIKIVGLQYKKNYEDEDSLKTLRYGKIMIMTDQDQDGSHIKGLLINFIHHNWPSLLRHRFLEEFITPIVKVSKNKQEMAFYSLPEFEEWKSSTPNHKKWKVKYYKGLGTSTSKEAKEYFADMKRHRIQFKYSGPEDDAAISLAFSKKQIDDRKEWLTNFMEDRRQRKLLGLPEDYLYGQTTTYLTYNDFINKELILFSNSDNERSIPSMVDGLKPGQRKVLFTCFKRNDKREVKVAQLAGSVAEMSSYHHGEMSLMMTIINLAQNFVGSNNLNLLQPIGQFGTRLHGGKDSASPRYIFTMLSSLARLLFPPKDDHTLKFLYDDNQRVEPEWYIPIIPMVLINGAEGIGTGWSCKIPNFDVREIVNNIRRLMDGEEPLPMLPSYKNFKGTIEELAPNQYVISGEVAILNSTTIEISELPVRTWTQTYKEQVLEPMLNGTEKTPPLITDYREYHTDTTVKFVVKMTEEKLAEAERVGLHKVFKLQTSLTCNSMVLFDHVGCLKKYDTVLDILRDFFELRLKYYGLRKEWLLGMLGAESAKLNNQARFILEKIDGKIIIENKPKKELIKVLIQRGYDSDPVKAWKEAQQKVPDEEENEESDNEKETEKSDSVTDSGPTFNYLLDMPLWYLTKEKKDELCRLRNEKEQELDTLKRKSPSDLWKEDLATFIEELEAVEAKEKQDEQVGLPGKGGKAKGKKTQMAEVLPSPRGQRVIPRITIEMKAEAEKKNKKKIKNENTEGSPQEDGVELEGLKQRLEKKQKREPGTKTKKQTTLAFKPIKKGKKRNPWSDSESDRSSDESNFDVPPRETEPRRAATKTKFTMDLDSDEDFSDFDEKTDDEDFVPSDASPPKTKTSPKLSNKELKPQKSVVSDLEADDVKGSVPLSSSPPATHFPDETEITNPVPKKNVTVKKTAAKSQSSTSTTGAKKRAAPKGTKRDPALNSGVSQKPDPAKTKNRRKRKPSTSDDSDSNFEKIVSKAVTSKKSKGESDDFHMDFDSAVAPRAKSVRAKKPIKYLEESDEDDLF
Summary of the method: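 Reactions contained 0.2 μg supercoiled pBR322 in 50 mM Tris-HCl pH 8.0, 150 mM NaCl, 10 mM MgCl2, 0.5 mM DTT, 30 μg/ml BSA, normally 2 mM ATP (1, 2 or 4 mM in ATP-competition runs). Started with 1 U human Topo II, 30 min at 37 °C, stopped with sarcosyl buffer, run on 1% agarose 1.5 h at 75 V, gel-stained and imaged under UV.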

HeLa = experiment: Antiproliferative activity against human HeLa cells after 48 hrs by MTT assay; type: functional, cell-based
Summary of the method: (§1)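 Cells seeded at 5000 per well and left overnight, then exposed to increasing concentrations (0-50 μM) for 48 h. […] HL-60/MX2 is a mitoxantrone-selected HL-60 derivative with reduced Topo IIα/β.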

[2] = Antiproliferative activity against human HL60 cells after 48 hrs by MTT assay; type: functional, cell-based; conditions: HL-60, 48 h; summary of the method: as §1
HEK293 = experiment: Cytotoxicity against HEK293 cells after 48 hrs by MTT assay; type: cell-based; conditions: Homo sapiens, HEK293, 48 h
Raji = experiment: Antiproliferative activity against human Raji cells after 48 hrs by MTT assay; type: functional, cell-based; summary of the method: as §1
A549 = experiment: Antiproliferative activity against human A549 cells after 48 hrs by MTT assay; type: functional, cell-based; conditions: A549, 48 h; summary of the method: as §1
K562 = experiment: Antiproliferative activity against human K562 cells after 48 hrs by MTT assay; type: functional, cell-based; conditions: K562, 48 h; summary of the method: as §1
[3] = Antiproliferative activity against human MDA-MB-201 cells after 48 hrs by MTT assay; type: functional, cell-based; summary of the method: as §1
[4] = molecular target: T1, DNA topoisomerase 1 (Homo sapiens) (UniProt P11387); experiment: Inhibition of recombinant human topoisomerase 1-mediated relaxation of supercoiled pBR322 DNA at 50 uM incubated for 30 mins by agarose gel electrophoresis
T1 sequence (whole entry): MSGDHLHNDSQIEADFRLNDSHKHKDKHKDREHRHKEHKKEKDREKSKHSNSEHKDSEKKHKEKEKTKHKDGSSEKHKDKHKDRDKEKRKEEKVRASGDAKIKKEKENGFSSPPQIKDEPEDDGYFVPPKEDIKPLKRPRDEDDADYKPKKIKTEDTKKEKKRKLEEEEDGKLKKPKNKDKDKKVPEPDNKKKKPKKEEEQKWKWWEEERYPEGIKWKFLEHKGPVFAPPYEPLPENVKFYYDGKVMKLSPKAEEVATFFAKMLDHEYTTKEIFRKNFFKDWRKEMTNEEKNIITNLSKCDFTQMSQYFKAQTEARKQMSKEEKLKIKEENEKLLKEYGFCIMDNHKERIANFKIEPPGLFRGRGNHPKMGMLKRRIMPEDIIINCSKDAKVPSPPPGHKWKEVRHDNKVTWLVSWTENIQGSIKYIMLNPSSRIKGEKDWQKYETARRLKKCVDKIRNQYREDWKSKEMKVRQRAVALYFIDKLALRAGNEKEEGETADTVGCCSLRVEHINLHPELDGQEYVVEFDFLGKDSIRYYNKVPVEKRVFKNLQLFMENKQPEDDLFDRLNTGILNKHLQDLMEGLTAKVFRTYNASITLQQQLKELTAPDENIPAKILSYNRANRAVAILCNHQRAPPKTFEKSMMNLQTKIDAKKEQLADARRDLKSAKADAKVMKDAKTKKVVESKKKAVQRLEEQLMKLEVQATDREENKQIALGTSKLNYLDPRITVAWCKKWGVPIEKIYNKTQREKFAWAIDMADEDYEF
Summary of the method: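 Supercoiled pBR322 relaxed by Topo I with compound, incubated 30 min at 37 °C, stopped with 1% SDS dye, run on 1% agarose 1 h at 90 V in TAE, stained and imaged under UV; camptothecin as reference.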

[5] = Antiproliferative activity against human HL60/MX2 cells after 48 hrs by MTT assay; type: functional, cell-based; conditions: HL60/MX2, 48 h; summary of the method: as §1
HL-60 = experiment: Resistance index, ratio of IC50 for human HL60/MX2 cells to IC50 for HL60 cells; type: functional
Summary of the method: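 Resistance index calculated as MTT-derived IC50 (48 h exposure, 0-50 μM, A570 readout) in HL-60/MX2 divided by IC50 in parental HL-60.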

Row | Structure (SMILES) | inhibition [1] | IC50 (HeLa) [µM] | IC50 [2] [µM] | IC50 (HEK293) [µM] | IC50 (Raji) [µM] | IC50 (A549) [µM] | IC50 (K562) [µM] | IC50 [3] [µM] | inhibition [4] | IC50 [5] [µM] | Ratio IC50 (HL-60)
1 | CCn1c(N)c(-c2nc3ccccc3[nH]2)c2nc(C#N)c(C#N)nc21 | inactive | > 50 | > 50 | > 50 | > 50 | > 50 | > 50 | > 50 | inactive | > 50 | –
2 | Cn1c(N)c(-c2nc3ccccc3[nH]2)c2nc(C#N)c(C#N)nc21 | inactive | > 50 | > 50 | > 50 | > 50 | > 50 | > 50 | > 50 | inactive | > 50 | –
3 | N#Cc1nc2c(-c3nc4ccccc4[nH]3)c(N)n(CCCN3CCOCC3)c2nc1C#N | inactive | > 50 | > 50 | > 50 | 14.4 | > 50 | 7.72 | > 50 | inactive | 5.57 | –
4 | CCN(CC)CCCCn1c(N)c(-c2nc3cc(Cl)ccc3[nH]2)c2nc(C#N)c(C#N)nc21 | Active | 3.64 | 0.82 | 3.86 | 0.72 | 2.27 | 1.27 | 2.84 | – | 1.77 | 2.2
5 | CN(C)CCCCn1c(N)c(-c2nc3cc(Cl)ccc3[nH]2)c2nc(C#N)c(C#N)nc21 | Active | 3.12 | 1.48 | 4.73 | 0.95 | 12.1 | 1.93 | 3.28 | – | 0.58 | 0.4
6 | CN(C)CCCCCn1c(N)c(-c2nc3ccccc3[nH]2)c2nc(C#N)c(C#N)nc21 | – | 10.8 | 3.42 | – | – | – | – | – | – | – | –
7 | N#Cc1nc2c(-c3nc4ccccc4[nH]3)c(N)n(CCc3cc4ccccc4[nH]3)c2nc1C#N | inactive | > 50 | > 50 | > 50 | > 50 | > 50 | > 50 | > 50 | inactive | > 50 | –
8 | CN(C)CCn1c(N)c(-c2nc3cc(Cl)ccc3[nH]2)c2nc(C#N)c(C#N)nc21 | inactive | > 50 | > 50 | > 50 | 11.8 | > 50 | 11.3 | > 50 | – | > 50 | –
9 | CCN(CC)CCCn1c(N)c(-c2nc3cc(Cl)ccc3[nH]2)c2nc(C#N)c(C#N)nc21 | Active | 24.4 | 3.47 | 8.42 | 1.62 | > 50 | 4.83 | 23.2 | – | 2.46 | 0.7
10 | CCCn1c(N)c(-c2nc3ccccc3[nH]2)c2nc(C#N)c(C#N)nc21 | inactive | > 50 | 45.2 | > 50 | > 50 | 1.97 | > 50 | > 50 | inactive | > 50 | –
11 | N#Cc1nc2c(-c3nc4ccccc4[nH]3)c(N)n(CCc3ccccc3)c2nc1C#N | inactive | > 50 | > 50 | > 50 | 15.4 | > 50 | > 50 | > 50 | – | > 50 | –
12 | CN(C)CCn1c(N)c(-c2nc3ccccc3n2C)c2nc(C#N)c(C#N)nc21 | inactive | > 50 | > 50 | > 50 | 46.5 | > 50 | > 50 | > 50 | – | 4.68 | –
